Here are results for 4 compounds from ChEMBL document CHEMBL4190249, “Antiproliferative and apoptotic activities of sequence-specific histone acetyltransferase inhibitors” (Eur J Med Chem, 2017).

pIC50: −log10 of the molar value. Calls of active or inactive are those of the source. No cut-off for these calls is given here.

In test [1] the target is T1, Histone acetyltransferase p300 (Homo sapiens, UniProt Q09472). Kind of test: Inhibition of p300 (unknown origin) at 1 to 5 uM sing H3 peptide and acetyl-coA as substrate by fluorometric assay. The procedure, abridged:
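Fluorometric HAT kit assay with recombinant p300 core domain as enzyme and acetyl-CoA plus H3 histone peptide as substrates. Released CoA-SH reacts with a developer, read at Ex/Em 535/587 nm. Effectors were tested at 1 and 5 μM. HeLa nuclear extract served as positive control, and 0.5% DMSO was set as 100% activity.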

The test system of test [2] is A549. The test can be described thus: Antiproliferative activity against human A549 cells at 0.1 to 10 uM after 96 hrs by WST8 assay. The format is functional, cell-based. The procedure, abridged: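 Cells seeded at 5×10^3 per well and grown 24 h at 37°C, 5% CO2. A549 medium was DMEM with 10% FBS and 2 mM L-glutamine. SW620 medium had 10% FBS and 1% penicillin/streptomycin. Medium was then replaced with conjugate at 0.1, 1, 5 or 10 μM for 96 h. WST-8 reagent was added and absorbance read at 450 nm. Results are mean ± SD.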
For orientation: Formazan colour is commonly taken as a measure of viable cells.

The target in test [3] is T1, Histone acetyltransferase p300. The test can be described thus: Inhibition of p300 (unknown origin) using H3 peptide and acetyl-coA as substrate by fluorometric assay. The procedure, abridged:
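Fluorometric HAT kit assay with recombinant p300 core domain as enzyme and acetyl-CoA plus H3 histone peptide as substrates. Effectors were tested at 1 and 5 μM. HeLa nuclear extract served as positive control, and 0.5% DMSO was set as 100% activity.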

In test [4] the test system is dsDNA. Kind of test: Binding affinity to 5'-ACTTATTCCATATAGA-3'/3'-TGAATAAGGTATATCT-5' dsDNA (unknown origin) assessed as change in melting temperature at 2.5 uM by spectrophotometric method. Format: nucleic-acid assay.
Test [5] relates to dsDNA. Kind of test: Binding affinity to 5'-ACTTATCCACTATAGA-3'/3'-TGAATAGGTGATATCT-5' dsDNA (unknown origin) assessed as change in melting temperature at 2.5 uM by spectrophotometric method. The format is nucleic-acid assay.
Test [6] concerns A549. Kind of test: Anticlonogenic activity against human A549 cells after 10 days. The format is functional, cell-based. As to conditions: A549, 240 h.
The test system of test [7] is NCI-H157. Kind of test: Anticlonogenic activity against human NCI-H157 cells after 10 days. The format is functional, cell-based. As to conditions: NCI-H157, 240 h.
The subject of test [8] is NCI-H460. Kind of test: Anticlonogenic activity against human NCI-H460 cells after 10 days. Format: functional, cell-based. As to conditions: NCI-H460, 240 h.

T1 sequence (Q09472 whole entry, the tested form may be a part): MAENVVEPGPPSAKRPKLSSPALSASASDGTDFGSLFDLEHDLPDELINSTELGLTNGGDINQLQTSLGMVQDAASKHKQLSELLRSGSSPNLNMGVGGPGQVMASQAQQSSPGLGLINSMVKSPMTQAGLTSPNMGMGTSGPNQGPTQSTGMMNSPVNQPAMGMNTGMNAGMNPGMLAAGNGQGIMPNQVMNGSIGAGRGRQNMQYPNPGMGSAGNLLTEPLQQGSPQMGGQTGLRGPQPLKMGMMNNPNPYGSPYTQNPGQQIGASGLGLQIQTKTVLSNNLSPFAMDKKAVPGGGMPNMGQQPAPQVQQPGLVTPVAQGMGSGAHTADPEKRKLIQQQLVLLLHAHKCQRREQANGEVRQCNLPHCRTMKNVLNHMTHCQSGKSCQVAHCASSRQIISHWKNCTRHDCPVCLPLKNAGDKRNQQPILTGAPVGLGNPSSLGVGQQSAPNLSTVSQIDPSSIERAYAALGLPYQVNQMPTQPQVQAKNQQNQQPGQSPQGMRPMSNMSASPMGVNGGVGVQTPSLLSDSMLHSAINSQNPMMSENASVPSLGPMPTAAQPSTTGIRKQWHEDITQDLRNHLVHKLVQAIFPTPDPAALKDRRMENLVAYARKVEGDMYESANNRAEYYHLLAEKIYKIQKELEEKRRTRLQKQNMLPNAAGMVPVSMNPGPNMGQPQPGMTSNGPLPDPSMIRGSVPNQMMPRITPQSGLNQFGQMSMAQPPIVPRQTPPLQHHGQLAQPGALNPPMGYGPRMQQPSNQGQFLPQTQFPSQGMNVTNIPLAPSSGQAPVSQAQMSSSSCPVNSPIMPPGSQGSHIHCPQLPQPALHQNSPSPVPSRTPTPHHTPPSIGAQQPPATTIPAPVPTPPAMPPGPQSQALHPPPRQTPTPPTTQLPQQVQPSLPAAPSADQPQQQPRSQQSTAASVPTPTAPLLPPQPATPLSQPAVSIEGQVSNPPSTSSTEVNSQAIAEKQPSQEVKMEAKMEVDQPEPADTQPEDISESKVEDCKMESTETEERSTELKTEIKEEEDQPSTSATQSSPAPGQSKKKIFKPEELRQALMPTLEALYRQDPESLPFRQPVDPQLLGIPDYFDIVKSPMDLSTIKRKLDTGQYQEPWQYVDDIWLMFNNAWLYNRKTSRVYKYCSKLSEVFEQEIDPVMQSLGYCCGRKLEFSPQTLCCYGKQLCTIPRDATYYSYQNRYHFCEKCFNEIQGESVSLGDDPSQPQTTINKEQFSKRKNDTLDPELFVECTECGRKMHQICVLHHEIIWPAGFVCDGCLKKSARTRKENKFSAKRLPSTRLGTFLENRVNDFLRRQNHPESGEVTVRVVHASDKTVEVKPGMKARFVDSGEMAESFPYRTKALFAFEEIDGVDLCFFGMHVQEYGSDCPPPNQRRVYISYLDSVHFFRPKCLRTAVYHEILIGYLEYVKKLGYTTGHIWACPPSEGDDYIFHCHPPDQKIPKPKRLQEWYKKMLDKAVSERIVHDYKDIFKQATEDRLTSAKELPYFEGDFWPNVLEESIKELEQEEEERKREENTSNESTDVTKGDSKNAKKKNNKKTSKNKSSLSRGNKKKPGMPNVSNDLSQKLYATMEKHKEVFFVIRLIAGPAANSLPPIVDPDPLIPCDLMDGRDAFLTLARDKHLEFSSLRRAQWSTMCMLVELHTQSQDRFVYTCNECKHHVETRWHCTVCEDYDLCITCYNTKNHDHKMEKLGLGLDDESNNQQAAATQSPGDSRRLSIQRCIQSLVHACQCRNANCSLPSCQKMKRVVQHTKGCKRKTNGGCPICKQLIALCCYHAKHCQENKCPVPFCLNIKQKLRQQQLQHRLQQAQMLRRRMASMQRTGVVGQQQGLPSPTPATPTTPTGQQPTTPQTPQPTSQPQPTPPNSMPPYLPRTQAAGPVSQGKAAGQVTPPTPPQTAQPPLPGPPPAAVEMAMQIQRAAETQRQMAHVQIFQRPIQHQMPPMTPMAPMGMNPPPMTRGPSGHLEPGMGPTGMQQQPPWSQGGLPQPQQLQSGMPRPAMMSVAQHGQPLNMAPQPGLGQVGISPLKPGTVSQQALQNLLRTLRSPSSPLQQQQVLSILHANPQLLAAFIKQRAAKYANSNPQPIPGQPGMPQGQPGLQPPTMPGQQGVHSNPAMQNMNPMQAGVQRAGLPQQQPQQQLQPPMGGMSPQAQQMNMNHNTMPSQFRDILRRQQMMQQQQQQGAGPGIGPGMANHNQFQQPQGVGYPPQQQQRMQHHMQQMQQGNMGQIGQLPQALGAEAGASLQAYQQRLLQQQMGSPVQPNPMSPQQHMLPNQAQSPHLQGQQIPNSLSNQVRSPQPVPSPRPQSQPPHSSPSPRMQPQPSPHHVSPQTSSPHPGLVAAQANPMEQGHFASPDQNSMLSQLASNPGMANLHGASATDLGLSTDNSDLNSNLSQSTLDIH

Regarding `CC(=O)Nc1cc(C(=O)Nc2cn(C)c(C(=O)Nc3cn(C)c(C(=O)Nc4cc(C(=O)NCCCC(=O)Nc5cc(C(=O)Nc6cc(C(=O)Nc7cc(C(=O)Nc8cc(C(=O)NCCCN(C)C)n(C)c8)n(C)c7)n(C)c6)n(C)c5)n(C)c4)n3)n2)n(C)c1`, the inhibition result in test [1] is “inactive”. In addition, the result in test [2] was inactive.

For `CCCCCCCCCCCCCCCc1cccc(O)c1C(=O)O`, the inhibition entry in test [3] is “Dose-dependent effect”.

What is called ΔTm is the shift of the melting midpoint relative to a reference. By pIC50 is commonly meant the IC50 on a negative log10 scale, so that one unit is a factor of ten. Lower therefore signals a large IC50. On to `CC1=NN(c2ccc(C(=O)NCCOCCOCC(=O)NCCOCCOCC(=O)Nc3cc(C(=O)Nc4cn(C)c(C(=O)Nc5cn(C)c(C(=O)Nc6cc(C(=O)NCCCC(=O)Nc7cc(C(=O)Nc8cc(C(=O)Nc9cc(C(=O)Nc%10cc(C(=O)NCCCN(C)C)n(C)c%10)n(C)c9)n(C)c8)n(C)c7)n(C)c6)n5)n4)n(C)c3)cc2)C(=O)/C1=C/c1ccc(-c2cc(C)c(C)cc2[N+](=O)[O-])o1`, for which the ΔTm in test [4] is 18.4 °C; in test [5], 12.2 °C. This compound also showed a pIC50 in test [3] of 5.38 to 5.41. Also, the outcome in test [2] was Active.

For `CC1=NN(c2ccc(C(=O)O)cc2)C(=O)/C1=C/c1ccc(-c2cc(C)c(C)cc2[N+](=O)[O-])o1`, the pIC50 in test [6] is 5.00; in test [7] it was 5.22; in test [8], 5.20. Besides, the result in test [2] was inactive.
